pIC50, pKi: −log10 of the molar value. Activity calls are given as the source filed them. The calls are words filed in the database; no cut-off is given here.
How the values were obtained:
[1] = molecular target: T1, Botulinum neurotoxin type A (Clostridium botulinum, UniProt P0DPI0); test: Inhibition of protease activity of recombinant Clostridium botulinum BoNT/A light chain (425 amino acids) using SNAP-25 as substrate preincubated for 20 followed by substrate addition measured for 25 mins by FRET analysis
T1 sequence (P0DPI0 2-448 limits assumed): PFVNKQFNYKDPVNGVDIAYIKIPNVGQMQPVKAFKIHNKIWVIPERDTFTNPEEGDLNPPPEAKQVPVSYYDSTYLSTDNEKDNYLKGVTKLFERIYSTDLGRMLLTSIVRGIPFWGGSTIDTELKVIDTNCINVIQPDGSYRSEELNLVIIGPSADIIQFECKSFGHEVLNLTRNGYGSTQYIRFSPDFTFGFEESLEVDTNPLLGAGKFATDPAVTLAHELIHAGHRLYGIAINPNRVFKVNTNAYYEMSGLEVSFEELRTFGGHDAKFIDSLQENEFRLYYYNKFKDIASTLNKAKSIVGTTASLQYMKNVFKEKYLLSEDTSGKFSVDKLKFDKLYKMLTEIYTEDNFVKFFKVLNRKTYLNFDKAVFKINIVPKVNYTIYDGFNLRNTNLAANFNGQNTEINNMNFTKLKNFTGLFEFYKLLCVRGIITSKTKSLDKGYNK
Summary of the method: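 Compound (from 50X DMSO stock) preincubated 20 min with recombinant 425-aa BoNT/A LC (56 nM working solution) in 40 mM HEPES, 0.1% Triton X-100, pH 7.4. SNAPtide FRET substrate (6 µM solution) then added and read for 25 min at ex 490/em 523 nm. V0 taken from linear slopes, in duplicate at ≥4 inhibitor dilutions, normalized to DMSO. IC50 from Hill-equation fit.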

[2] = molecular target: T1, Botulinum neurotoxin type A; test: Uncompetitive inhibition of recombinant Clostridium botulinum BoNT/A light chain (425 amino acids) using SNAP-25 as substrate preincubated for 20 followed by substrate addition measured for 25 mins by Lineweaver-Burk plot analysis
[3] = molecular target: Botulinum neurotoxin type A (Clostridium botulinum) (UniProt P0DPI0); test: Inhibition of BoNT/A light chain mediated proteolysis of CFP and YFP tagged full-length SNAP-25 expressed in BoCells at 25 uM after 20 hrs by fluorescence assay
Botulinum neurotoxin type A (Clostridium botulinum), sequence (P0DPI0 2-448 limits assumed): as above

[4] = molecular target: Botulinum neurotoxin type A (Clostridium botulinum) (UniProt P0DPI0); test: Inhibition of BoNT/A induced paralysis in intoxicated CD1 mouse hemidiaphragm muscles assessed as increase in half paralysis time at 20 uM pretreated for 1 hr followed by intoxication
[5] = molecular target: Botulinum neurotoxin type A (Clostridium botulinum) (UniProt P0DPI0); conditions: 12.5 uM

| Compound | pIC50 [1] | pKi [2] | inhibition [3] | inhibition [4] | inhibition [5] |
| --- | --- | --- | --- | --- | --- |
| O=S(=O)(c1ccc(O)c2ncccc12)N1CCc2c(Cl)cccc21 | 5.44 | 5.69 | Active | Active | – |
| NNc1ccc2c(S(=O)(=O)N3CCc4c(Cl)cccc43)ccc(O)c2n1 | 5.81 | 6.05 | inactive | Active | – |
| Oc1c(C(Nc2ccccn2)c2ccccc2)ccc2cccnc12 (stereo not drawn) | – | – | inactive | inactive | – |
| CN(c1ccccc1)S(=O)(=O)c1ccc(O)c2ncccc12 | 5.14 | – | – | – | – |
| CN(c1cccc(Cl)c1)S(=O)(=O)c1ccc(O)c2ncccc12 | 5.37 | – | – | – | – |
| O=S(=O)(Nc1cccc(Cl)c1)c1ccc(O)c2ncccc12 | 5.14 | – | – | – | – |
| Nc1ccc2c(S(=O)(=O)N3CCc4c(Cl)cccc43)ccc(O)c2n1 | 5.47 | – | Active | Active | – |
| O=S(=O)(Nc1ccccc1)c1ccc(O)c2ncccc12 | 4.90 | – | – | – | – |
| CC(=O)NNc1ccc2c(S(=O)(=O)N3CCc4c(Cl)cccc43)ccc(O)c2n1 | 5.27 | – | inactive | Active | – |
| O=S(=O)(c1ccc(O)c2ncccc12)N1CCCCC1 | 4.74 | – | – | – | – |
| O=S(=O)(c1ccc(O)c2ncccc12)N1CCc2ccc(Cl)cc21 | 4.89 | – | – | – | – |
| CNc1ccc2c(S(=O)(=O)N3CCc4c(Cl)cccc43)ccc(O)c2n1 | 4.42 | – | – | – | – |
| CNNc1ccc2c(S(=O)(=O)N3CCc4c(Cl)cccc43)ccc(O)c2n1 | 5.49 | – | Active | Active | Active |
| CCNc1ccc2c(S(=O)(=O)N3CCc4c(Cl)cccc43)ccc(O)c2n1 | 4.54 | – | – | – | – |

— ChEMBL document CHEMBL4041525, “Newly Designed Quinolinol Inhibitors Mitigate the Effects of Botulinum Neurotoxin A in Enzymatic, Cell-Based, and ex Vivo Assays” (J Med Chem, 2017)
